# Data as given in ChEMBL document CHEMBL4689842, “EUbOPEN Chemogenomics Library wave 1” (2021).
# Tested on: HEK-293T
# Test: Multiplex assay against HEK293T;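 as to Population Tubulin-Different-Phenotype (%): share of the cells with healthy nuclei that show this phenotype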
# Type: toxicity, cell-based
# Settings: human
# Outline: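 Per cents of healthy-nucleus cells form the tubulin, mitochondrial-mass and membrane-permeability phenotype values. Live cells were stained at seeding with Hoechst33342, BioTracker Green Microtubule Cytoskeleton Dye, MitoTracker Red and Annexin V Alexa Fluor 680. After compound addition they were imaged on a CQ1 microscope at 37°C and 5% CO2, and CellPathfinder machine-learning gating split them into Hoechst high-intensity objects or normal cells, normal cells into healthy, pyknosed or fragmented nuclei, and pyknosed cells into mitotic or apoptotic.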
# [1] = 12 h, 1 µM, compound concentration 1 uM, replicate 1
# [2] = 12 h, 1 µM, compound concentration 1 uM, replicate 2
# [3] = 12 h, 10 µM, compound concentration 10 uM, replicate 1
# [4] = 12 h, 10 µM, compound concentration 10 uM, replicate 2
# [5] = 24 h, 1 µM, compound concentration 1 uM, replicate 1
# [6] = 24 h, 1 µM, compound concentration 1 uM, replicate 2
# [7] = 24 h, 10 µM, compound concentration 10 uM, replicate 1
# [8] = 24 h, 10 µM, compound concentration 10 uM, replicate 2
# [9] = 48 h, 1 µM, compound concentration 1 uM, replicate 1
# [10] = 48 h, 1 µM, compound concentration 1 uM, replicate 2
# [11] = 48 h, 10 µM, compound concentration 10 uM, replicate 1
# [12] = 48 h, 10 µM, compound concentration 10 uM, replicate 2
structure (smiles),measurement,setting,value
COc1cc(Nc2nccc(-c3cnn4nc(OC)ccc34)n2)cc(C(F)(F)F)c1,Population Apoptotic (%),[1],47%
same,Population Fragmented Nuclei (%),[1],16%
same,Population Healthy Nuclei (%),[1],19%
same,Population Hoechst High Intensity Objects (%),[1],13%
same,Population Membrane Permeable-Phenotype (%),[1],2%
same,Population Mitochondria Different-Phenotype (%),[1],77%
same,Population Mitotic Cells (%),[1],52%
same,Population Normal (%),[1],86%
same,Population Pyknosed Nuclei (%),[1],64%
same,Population Tubulin-Different-Phenotype (%),[1],30%
same,Total Cell Count,[1],214
same,Population Apoptotic (%),[2],7%
same,Population Fragmented Nuclei (%),[2],6%
same,Population Healthy Nuclei (%),[2],44%
same,Population Hoechst High Intensity Objects (%),[2],1%
same,Population Membrane Permeable-Phenotype (%),[2],11%
same,Population Mitochondria Different-Phenotype (%),[2],14%
same,Population Mitotic Cells (%),[2],92%
same,Population Normal (%),[2],98%
same,Population Pyknosed Nuclei (%),[2],48%
same,Population Tubulin-Different-Phenotype (%),[2],17%
same,Total Cell Count,[2],192
same,Population Apoptotic (%),[3],68%
same,Population Fragmented Nuclei (%),[3],33%
same,Population Healthy Nuclei (%),[3],21%
same,Population Hoechst High Intensity Objects (%),[3],24%
same,Population Membrane Permeable-Phenotype (%),[3],7%
same,Population Mitochondria Different-Phenotype (%),[3],86%
same,Population Mitotic Cells (%),[3],31%
same,Population Normal (%),[3],75%
same,Population Pyknosed Nuclei (%),[3],44%
same,Population Tubulin-Different-Phenotype (%),[3],36%
same,Total Cell Count,[3],317
same,Population Apoptotic (%),[4],21%
same,Population Fragmented Nuclei (%),[4],6%
same,Population Healthy Nuclei (%),[4],34%
same,Population Hoechst High Intensity Objects (%),[4],11%
same,Population Membrane Permeable-Phenotype (%),[4],4%
same,Population Mitochondria Different-Phenotype (%),[4],37%
same,Population Mitotic Cells (%),[4],78%
same,Population Normal (%),[4],88%
same,Population Pyknosed Nuclei (%),[4],59%
same,Population Tubulin-Different-Phenotype (%),[4],33%
same,Total Cell Count,[4],275
same,Population Apoptotic (%),[5],47%
same,Population Fragmented Nuclei (%),[5],16%
same,Population Healthy Nuclei (%),[5],22%
same,Population Hoechst High Intensity Objects (%),[5],20%
same,Population Membrane Permeable-Phenotype (%),[5],2%
same,Population Mitochondria Different-Phenotype (%),[5],76%
same,Population Mitotic Cells (%),[5],52%
same,Population Normal (%),[5],79%
same,Population Pyknosed Nuclei (%),[5],61%
same,Population Tubulin-Different-Phenotype (%),[5],35%
same,Total Cell Count,[5],221
same,Population Apoptotic (%),[6],8%
same,Population Fragmented Nuclei (%),[6],6%
same,Population Healthy Nuclei (%),[6],65%
same,Population Hoechst High Intensity Objects (%),[6],3%
same,Population Membrane Permeable-Phenotype (%),[6],9%
same,Population Mitochondria Different-Phenotype (%),[6],11%
same,Population Mitotic Cells (%),[6],91%
same,Population Normal (%),[6],96%
same,Population Pyknosed Nuclei (%),[6],27%
same,Population Tubulin-Different-Phenotype (%),[6],17%
same,Total Cell Count,[6],252
same,Population Apoptotic (%),[7],75%
same,Population Fragmented Nuclei (%),[7],33%
same,Population Healthy Nuclei (%),[7],20%
same,Population Hoechst High Intensity Objects (%),[7],23%
same,Population Membrane Permeable-Phenotype (%),[7],1%
same,Population Mitochondria Different-Phenotype (%),[7],84%
same,Population Mitotic Cells (%),[7],24%
same,Population Normal (%),[7],76%
same,Population Pyknosed Nuclei (%),[7],46%
same,Population Tubulin-Different-Phenotype (%),[7],39%
same,Total Cell Count,[7],330
same,Population Apoptotic (%),[8],23%
same,Population Fragmented Nuclei (%),[8],7%
same,Population Healthy Nuclei (%),[8],55%
same,Population Hoechst High Intensity Objects (%),[8],13%
same,Population Membrane Permeable-Phenotype (%),[8],4%
same,Population Mitochondria Different-Phenotype (%),[8],45%
same,Population Mitotic Cells (%),[8],76%
same,Population Normal (%),[8],86%
same,Population Pyknosed Nuclei (%),[8],36%
same,Population Tubulin-Different-Phenotype (%),[8],42%
same,Total Cell Count,[8],293
same,Population Apoptotic (%),[9],62%
same,Population Fragmented Nuclei (%),[9],18%
same,Population Healthy Nuclei (%),[9],25%
same,Population Hoechst High Intensity Objects (%),[9],21%
same,Population Membrane Permeable-Phenotype (%),[9],2%
same,Population Mitochondria Different-Phenotype (%),[9],41%
same,Population Mitotic Cells (%),[9],37%
same,Population Normal (%),[9],78%
same,Population Pyknosed Nuclei (%),[9],56%
same,Population Tubulin-Different-Phenotype (%),[9],18%
same,Total Cell Count,[9],219
same,Population Apoptotic (%),[10],4%
same,Population Fragmented Nuclei (%),[10],5%
same,Population Healthy Nuclei (%),[10],83%
same,Population Hoechst High Intensity Objects (%),[10],3%
same,Population Membrane Permeable-Phenotype (%),[10],5%
same,Population Mitochondria Different-Phenotype (%),[10],6%
same,Population Mitotic Cells (%),[10],95%
same,Population Normal (%),[10],96%
same,Population Pyknosed Nuclei (%),[10],10%
same,Total Cell Count,[10],465
same,Population Apoptotic (%),[11],74%
same,Population Fragmented Nuclei (%),[11],39%
same,Population Healthy Nuclei (%),[11],24%
same,Population Hoechst High Intensity Objects (%),[11],25%
same,Population Membrane Permeable-Phenotype (%),[11],0%
same,Population Mitochondria Different-Phenotype (%),[11],86%
same,Population Mitotic Cells (%),[11],25%
same,Population Normal (%),[11],74%
same,Population Pyknosed Nuclei (%),[11],36%
same,Population Tubulin-Different-Phenotype (%),[11],56%
same,Total Cell Count,[11],331
same,Population Apoptotic (%),[12],42%
same,Population Fragmented Nuclei (%),[12],7%
same,Population Healthy Nuclei (%),[12],63%
same,Population Hoechst High Intensity Objects (%),[12],9%
same,Population Membrane Permeable-Phenotype (%),[12],2%
same,Population Mitochondria Different-Phenotype (%),[12],35%
same,Population Mitotic Cells (%),[12],57%
same,Population Normal (%),[12],90%
same,Population Pyknosed Nuclei (%),[12],28%
same,Population Tubulin-Different-Phenotype (%),[12],39%
same,Total Cell Count,[12],297
Cc1ccccc1C(c1ccccc1C)N1C2CCC1CC(O)(c1ccccc1)C2 (centres undefined),Population Apoptotic (%),[1],48%
same,Population Healthy Nuclei (%),[1],40%
same,Population Mitotic Cells (%),[1],51%
same,Population Normal (%),[1],82%
same,Population Pyknosed Nuclei (%),[1],48%
same,Total Cell Count,[1],233
same,Population Apoptotic (%),[2],13%
same,Population Healthy Nuclei (%),[2],39%
same,Population Mitotic Cells (%),[2],86%
same,Population Normal (%),[2],94%
same,Population Pyknosed Nuclei (%),[2],55%
same,Total Cell Count,[2],261
same,Population Apoptotic (%),[3],53%
same,Population Healthy Nuclei (%),[3],36%
same,Population Mitotic Cells (%),[3],46%
same,Population Normal (%),[3],88%
same,Population Pyknosed Nuclei (%),[3],54%
same,Total Cell Count,[3],350
same,Population Healthy Nuclei (%),[4],26%
same,Population Mitotic Cells (%),[4],78%
same,Population Normal (%),[4],96%
same,Population Pyknosed Nuclei (%),[4],69%
same,Total Cell Count,[4],210
same,Population Apoptotic (%),[5],43%
same,Population Healthy Nuclei (%),[5],45%
same,Population Mitotic Cells (%),[5],56%
same,Population Normal (%),[5],82%
same,Population Pyknosed Nuclei (%),[5],40%
same,Total Cell Count,[5],254
same,Population Apoptotic (%),[6],13%
same,Population Healthy Nuclei (%),[6],61%
same,Population Mitotic Cells (%),[6],86%
same,Population Normal (%),[6],98%
same,Population Pyknosed Nuclei (%),[6],32%
same,Total Cell Count,[6],355
same,Population Apoptotic (%),[7],49%
same,Population Healthy Nuclei (%),[7],42%
same,Population Mitotic Cells (%),[7],50%
same,Population Normal (%),[7],91%
same,Population Pyknosed Nuclei (%),[7],48%
same,Total Cell Count,[7],339
same,Population Healthy Nuclei (%),[8],43%
same,Population Mitotic Cells (%),[8],68%
same,Population Normal (%),[8],95%
same,Population Pyknosed Nuclei (%),[8],53%
same,Total Cell Count,[8],229
same,Population Healthy Nuclei (%),[9],49%
same,Population Mitotic Cells (%),[9],68%
same,Population Normal (%),[9],87%
same,Population Pyknosed Nuclei (%),[9],28%
same,Total Cell Count,[9],301
same,Population Healthy Nuclei (%),[10],85%
same,Population Mitotic Cells (%),[10],87%
same,Population Normal (%),[10],98%
same,Population Pyknosed Nuclei (%),[10],10%
same,Total Cell Count,[10],568
same,Population Apoptotic (%),[11],50%
same,Population Healthy Nuclei (%),[11],45%
same,Population Mitotic Cells (%),[11],49%
same,Population Normal (%),[11],91%
same,Population Pyknosed Nuclei (%),[11],42%
same,Total Cell Count,[11],372
same,Population Apoptotic (%),[12],23%
same,Population Healthy Nuclei (%),[12],72%
same,Population Mitotic Cells (%),[12],76%
same,Population Normal (%),[12],97%
same,Population Pyknosed Nuclei (%),[12],24%
same,Total Cell Count,[12],302
